Screening data: PubChem, several laboratories
APJ antagonist = antagonists of human APJ apelin receptor; 330,000 tested, 0.32% active; P35414; CHO-K1 APJ beta-arrestin complementation, luminescence; AID 2521; inhibition, % at 20 µM;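 active means inhibition above about 40% at 20 µM, limit read from the data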;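 further: cells challenged with 10 nM apelin-13 agonist together with compound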
CXCR6 inh = CXCR6 (human) receptor inhibition | 360,000 tested, 0.36% active | AID 602244 | CHO-K1 PathHunter CXCR6 beta-arrestin, luminescence | inhibition, % at 20 µM; in the data active means inhibition above about 34%, passing the limit was not always enough;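 further: antagonist mode with CXCL16 agonist at 10 nM final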
Target sequence (O00574 whole entry, looked up): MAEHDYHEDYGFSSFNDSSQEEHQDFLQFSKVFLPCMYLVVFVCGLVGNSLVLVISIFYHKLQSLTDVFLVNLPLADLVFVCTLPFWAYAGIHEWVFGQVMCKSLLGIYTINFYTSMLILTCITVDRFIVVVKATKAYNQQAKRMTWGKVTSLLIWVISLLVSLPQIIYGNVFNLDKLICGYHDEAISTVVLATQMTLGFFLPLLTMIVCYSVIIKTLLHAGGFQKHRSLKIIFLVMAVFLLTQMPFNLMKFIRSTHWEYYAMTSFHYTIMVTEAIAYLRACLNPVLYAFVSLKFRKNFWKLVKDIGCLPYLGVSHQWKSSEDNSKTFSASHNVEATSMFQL
APJ ag = APJ receptor agonism. activation, % at 20 µM. P35414. AID 2520. CHO-K1 APJ PathHunter beta-arrestin, luminescence; 0% DMSO wells, 100% apelin. 330,000 tested, 0.11% active;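 active means activation more than six SD over the plate average, tested at 20 µM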
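Material: engineered CHO-K1 APJ arrestin reporter cells; amount: 1000 CHO-K1 reporter cells seeded per well; incubation: compound stimulation 90 min at 25 °C, detection 60 min; signal: luminescent beta-gal fragment complementation, chemiluminescent substrate; read-out basis: APJ agonist activity; controls: DMSO-only wells as negative, 10 nM Apelin-13 as positive control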
EBI2 block = antagonists of human EBI2 receptor; EBI2 beta-arrestin recruitment, luminescence, 7a,25-OHC stimulated; 360,000 tested, 0.81% active; inhibition, % at 5 µM; P32249; in the data active means inhibition above about 38%;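 further: enzyme fragment complementation signal reports receptor beta-arrestin coupling in cells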
m5-HT2A agonist = agonists of mouse serotonin 5-HT2A receptor (HTR2A); CHO-K1 mHTR2A beta-arrestin complementation, luminescence; percent of 30 µM serotonin response; activation, % at 7.6 µM; 360,000 tested, 0.66% active; AID 624169;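 active means activation above a run cutoff, the mean activation of all tested compounds plus 3 SD, cut at about 14% in these data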
CCR6 antagonist = antagonists of human CCR6 receptor; P51684; 340,000 tested, 0.49% active; CHO-K1 CCR6 PathHunter beta-arrestin, luminescence, CCL20-stimulated; inhibition, % at 20 µM;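 active means compounds whose inhibition of the agonist-driven luminescence signal at 20 µM reaches about 50%, limit read from the data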;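 further: cells stimulated with CCL20 at 14 nM final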
MOR ag counter = OPRM1 agonism in mouse HTR2A counterscreen; shares compounds with m5-HT2A agonist; U2OS OPRM1 beta-arrestin PathHunter, luminescence; DMSO 0%, DAMGO 9.3 µM 100%; activation, % at 9.3 µM; 2,300 tested, 5.3% active;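 active means mean activation above the mean of DMSO-only wells plus 3 SD, cut at about 0.5% in these data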
HTR2A ag conf = confirmation of mouse HTR2A serotonin receptor agonists; shares compounds with m5-HT2A agonist; CHO-K1 PathHunter beta-arrestin recruitment, luminescence; DMSO 0%, 30 µM serotonin 100%; activation, % at 7.6 µM; 2,300 tested, 19% active;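 active means mean activation across triplicates above the hit threshold derived in the original primary screen, cut at about 15% in these data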
Numbers stand for hits; i = inactive; nt = no result shown. Most compounds without a hit are left out; they make up all but 2.1% or so of the library.

SMILES	APJ antagonist	CXCR6 inh	APJ ag	EBI2 block	m5-HT2A agonist	CCR6 antagonist	MOR ag counter	HTR2A ag conf
COc1ccc(NC(=O)CCCNC(=O)c2ccc(Cl)cc2)cc1S(=O)(=O)N1CCOCC1	nt	i	nt	i	15	i	i	i
Cc1ccc(S(=O)(=O)/N=C2\C=C(Nc3cccc(C(=O)O)c3)C(=O)c3ccccc32)cc1	i	i	i	i	i	i	nt	nt
C=CCn1c(SCc2nc3ccccc3[nH]2)nnc1-c1ccccn1	i	i	i	i	18.7	i	i	i
Cc1cc(/C=C(\C#N)C(=O)NC2CCCCCC2)c(C)n1C	i	i	i	i	18.5	i	i	i
CCCCCCCCCCCCCCCC(O)C[N+](C)(C)CCO (configuration not stated)	nt	i	nt	i	i	i	nt	nt
Brc1ccc(NCc2cccc3ccccc23)nc1	i	i	i	i	i	i	nt	nt
Cc1ccc(-c2csc(NC(=O)C3=NN(c4ccccc4)C(=O)CC3)n2)cc1	i	i	i	i	18	i	i	i
COc1ccc2c(c1)CC/C2=N\NC(=O)c1ccccc1	i	i	i	i	15.2	i	i	i
CN1CCN(S(=O)(=O)c2cccc(C(=O)Nc3ccc(Br)cc3Br)c2)CC1	i	i	i	i	i	i	nt	nt
CC(C)(CNC(=O)c1cccs1)N1CCOCC1	i	i	i	i	i	i	nt	nt
CCc1ccc(S(=O)(=O)/N=C2\C=C(Nc3ccc(C(=O)O)cc3)C(=O)c3ccccc32)cc1	i	i	i	i	i	i	nt	nt
O=C(NCc1ccccc1)C1C(c2ccc3c(c2)OCO3)=Nc2ccccc2N1C(=O)c1ccco1 (configuration not stated)	nt	nt	nt	i	i	nt	nt	nt
Cn1c(SCc2nc3ccccc3[nH]2)nnc1-c1ccccn1	i	i	i	i	i	i	nt	nt
COc1ccc(NC(=O)Nc2nc(C(N)Cc3ccc(C(F)(F)F)cc3)cs2)cc1 (configuration not stated)	nt	i	nt	i	21	nt	1.5	i
CN=C(NC(=O)Nc1c(C)cccc1C)NC(=O)Nc1c(C)cccc1C	i	i	i	i	i	i	nt	nt
OC(COCc1cccs1)CN1CCN(c2ccccn2)CC1 (configuration not stated)	i	i	i	i	20	i	i	80
CN(Cc1ccccc1)C(=O)c1ccc2sc([C@@H]3O[C@H](CO)[C@H](O)[C@H](O)[C@H]3O)nc2c1	nt	i	nt	i	21	nt	i	i
COc1ccc(Cl)cc1/C=C1/C(=O)ON=C1C	i	i	i	i	i	i	nt	nt
COC(=O)/C=C1\OCc2ccc(C)cc21	nt	nt	nt	i	i	nt	nt	nt
Cc1cc([N+](=O)[O-])c2[nH]c(C(=O)N/N=C/c3ccccc3C(=O)O)c(-c3ccccc3)c2c1	nt	i	nt	i	18	i	i	i
COc1ccc(CC(=O)Nc2ccc(S(=O)(=O)N(C)C3CCN(C)CC3)cc2)cc1	i	i	i	i	i	i	nt	nt
CC[C@H](C)[C@H](NC(=O)OCc1ccccc1)C(=O)OCC(=O)N1CCN(c2ccc(OC)cc2)CC1	nt	i	nt	i	i	i	nt	nt
O=C(Cc1cc(C(F)(F)F)cc(C(F)(F)F)c1)Nc1c(-c2ccccc2)[nH][nH]c1=O	nt	nt	nt	i	28.1	nt	i	i
CC1CCN(C(=O)CCNS(=O)(=O)c2ccc3c(c2)c(=O)n(C)c(=O)n3C)CC1	i	i	i	i	i	i	nt	nt
O=C1OC(N2CCN(c3ccccn3)CC2)c2ccccc21 (configuration not stated)	i	i	i	i	15	i	i	23
SMILES	APJ antagonist	CXCR6 inh	APJ ag	EBI2 block	m5-HT2A agonist	CCR6 antagonist	MOR ag counter	HTR2A ag conf
Cc1sc(-c2ccccn2)nc1OC(=O)c1ccc(F)cc1F	nt	i	nt	i	14.8	i	i	i
COc1cc(NC(=O)Nc2nc(C(N)Cc3ccc(C(F)(F)F)cc3)cs2)cc(OC)c1OC (configuration not stated)	nt	i	nt	i	42	nt	i	29
COCCCC1CCN(C(=O)C2CCC(=O)N(Cc3ccccc3F)C2)CC1 (configuration not stated)	i	i	i	i	i	i	nt	nt
COc1ccccc1OCCNC(=O)c1ccc(C)o1	i	i	i	i	15	i	i	i
O=C(NNC(=S)Nc1ccc(F)c(Cl)c1)c1ccccc1Br	i	i	i	i	i	i	nt	nt
CCC(=O)c1cn(/C(=C\C(=O)OC(C)(C)C)CCC(OC)OC)cc1CC	i	i	i	i	i	i	nt	nt
CC(=O)c1cn(CC(=O)Nc2ccccc2)c2ccccc12	i	i	i	i	20	i	i	i
COc1nc(-c2ccccc2)cc(-c2ccc(OC)c(OC)c2)n1	i	i	i	i	i	i	nt	nt
OCCNc1nc2nonc2nc1NCCO	i	i	i	i	i	i	nt	nt
CC(C)C[C@H](NC(=O)C1CC(=O)N(c2ccc3c(c2)OCCO3)C1)C(=O)N1CCCCC1 (some centres not stated)	i	i	i	i	i	i	nt	nt
CCOc1ccc(CCNC(=O)c2cc(=O)[nH]c3ccc(S(=O)(=O)N(CC)CC)cc23)cc1OCC	i	i	i	i	17	i	i	i
C=CCn1c(=NC(=O)c2ccc(S(=O)(=O)N3CCc4ccccc4C3)cc2)sc2cc(S(N)(=O)=O)ccc21	i	i	i	i	22	i	i	i
O=Nc1c(O)n(Cc2cccc(C(F)(F)F)c2)c2ccccc12	i	i	i	i	16	i	0.7	i
CCOc1ccc(-c2nnc3ccc(SCC(=O)Nc4nc5ccc(C)cc5s4)nn23)cc1	i	i	i	i	17	i	i	i
CC(=O)c1cccc(N(C(=O)CNC(=O)c2ccco2)C(C(=O)NC2CCCC2)c2ccco2)c1 (configuration not stated)	i	i	i	i	i	i	nt	nt
C[C@@H]1CN([C@@H](C)CO)S(=O)(=O)c2ccc(C#CC(C)(C)O)cc2O[C@H]1CN(C)C(=O)C1CCCCC1	nt	i	nt	i	i	nt	nt	nt
O=C(CCS(=O)(=O)c1ccc(Cl)cc1)OCC(=O)N1CCCCC1	i	i	i	i	16	i	i	i
O=C(CN1C(=O)C2CC=CCC2C1=O)Nc1nc2ccccc2s1 (configuration not stated)	i	i	i	i	16	i	i	i
O=C(Cn1cc([N+](=O)[O-])cn1)N1CCN(Cc2ccc3c(c2)OCO3)CC1	i	i	i	i	i	i	nt	nt
Cc1cccc(C)c1-n1nnnc1C(c1ccnc2ccccc12)N(C)Cc1ccccc1 (configuration not stated)	nt	i	nt	i	i	nt	nt	nt
